The record followed here is ChEMBL document CHEMBL1955721, “Syntheses and cellular investigations of 17(3)-, 15(2)-, and 13(1)-amino acid derivatives of chlorin e(6)” (J Med Chem, 2011).

For data set [1], the system named is HEp-2. In words: Ratio of IC50 for cytotoxicity against human Hep2 cells under dark condition to IC50 for human Hep2 cells in presence of 1 J/cm'2 light. In kind it is functional.
Data set [2] can be described thus: Drug uptake in human Hep2 cell endoplasmic reticulum at 10 uM after 18 hrs by fluorescence microscopic analysis. The data set is classed as ADME, cell-based. The conditions noted are these: hep-2, 18 h. The gist of the method: (§1)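 HEp2 cells grown 48 h on glass-bottom wells, then exposed to 10 µM compound for 18 h. Co-stained 30 min at 37 °C with LysoSensor Green 50 nM, MitoTracker Green 250 nM, ER Tracker Blue/White 100 nM or BODIPY FL C5 ceramide. Washed three times with PBS. Organelle sites scored by fluorescence overlay microscopy as major or minor.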

For data set [3], the system named is HEp-2. The data set can be described thus: Drug uptake in human Hep2 cells at 10 uM measured up to 25 hrs by […]. In kind it is ADME, cell-based. Particulars: hep-2, 24 h, in the assay text read “24 hrs” for “25 hrs”; call rule not given here. Put shortly: (§2)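 HEp2 cells plated 7500/well and grown 48 h. Given 10 µM compound (final DMSO ≤1%, Cremophor 0.1%) for 0, 1, 2, 4, 8, 12 and 24 h. Washed with PBS and lysed in 0.25% Triton X-100. Intracellular compound read by intrinsic fluorescence (ex 355/em 650 nm) in a plate reader and normalized to cell number by CyQuant.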

Data set [4] concerns HEp-2. In words: Cytotoxicity against human Hep2 cells after overnight incubation followed by cells irradiated with 1 J/cm'2 light for 20 mins measured after overnight incubation by celltiter blue assay. The data set is classed as functional, cell-based. The conditions noted are these: HEp-2, light or radiation study. Put shortly:
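HEp2 cells in 50:50 DMEM:AMEM with 5% FBS, passages 4–15, plated 7500/well and grown 48 h. Loaded overnight at 6.25–100 µM. Medium then swapped for one with 50 mM HEPES pH 7.2. Irradiated 20 min with a 100 W halogen lamp through a 610 nm long-pass filter (~1 J/cm2), IR cut by 10 mm water, plate on ice-water. Incubated overnight at 37 °C, then CellTiter Blue viability read.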

Data set [5] in a line: Drug uptake in human Hep2 cell mitochondria at 10 uM after 18 hrs by fluorescence microscopic analysis. The data set is classed as ADME. Particulars: hep-2, 18 h. The gist of the method: as §1
Data set [6] is described as follows: Drug uptake in human Hep2 cell golgi at 10 uM after 18 hrs by fluorescence microscopic analysis. The data set is classed as ADME, cell-based. Particulars: hep-2, 18 h. Put shortly: as §1
A short description of data set [7]: Drug uptake in human Hep2 cell lysosomes at 10 uM after 18 hrs by fluorescence microscopic analysis. In kind it is ADME, cell-based, Lysosome. Particulars: hep-2, 18 h. The gist of the method:
as §1

For data set [8], the system named is HEp-2. In words: Cytotoxicity against human Hep2 cells under dark condition after 18 hrs by celltiter blue assay. The data set is classed as functional, cell-based. Particulars: HEp-2, 18 h. The gist of the method:
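HEp2 cells (passages 4–15) plated 7500/well and grown 48 h. Two-fold serial dilutions from 400 to 50 µM applied for 18 h in the dark. Medium replaced, then CellTiter Blue added and incubated 4 h. Untreated cells taken as 100% viable, 0.2% saponin-treated as 0%.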

For data set [9], the system named is HEp-2. In words: Drug uptake in human Hep2 cells at 10 uM after 24 hrs by fluorescence microscopic analysis relative to chlorin e6. The data set is classed as ADME, cell-based. The conditions noted are these: hep-2, 24 h. Put shortly:
as §2

Consider `C=Cc1c(C)c2cc3nc(c(CC(=O)O)c4[nH]c(cc5nc(cc1[nH]2)C(C)=C5CC)c(C)c4C(=O)O)[C@@H](CCC(=O)O)[C@@H]3C` [CHLORIN E6], for which the “Ratio IC50” value in the data set on HEp-2 [1] is above 19.2. Further, the Drug uptake result in data set [2] is “Active”; in the data set with HEp-2 [3], “Active”; in data set [5] it was “Not Active”; in data set [6], “Not Active”; in data set [7], “Active”. The IC50 – broadly, the concentration that gives 50% inhibition – in the data set on HEp-2 [4] was 20.8 µM; with HEp-2 [8], above 400 µM.
On to `C=Cc1c(C)c2cc3nc(c(CC(=O)OC)c4[nH]c(cc5nc(cc1[nH]2)C(C)=C5CC)c(C)c4C(=O)OC)[C@@H](CCC(=O)N[C@@H](CCCCN)C(=O)OC)[C@@H]3C`, for which, in the data set with HEp-2 [1], the “Ratio IC50” value was above 15.3. Moreover, the Drug uptake entry in data set [2] is “Active”; with HEp-2 [3] it was “Active”; in [5], “Not Active”; in [6], “Active”; in data set [7], “Active”. For the same compound, the IC50 was 26.2 µM with HEp-2 [4] and above 400 µM in the data set with HEp-2 [8].
For `C=Cc1c(C)c2cc3nc(c(CC(=O)OC)c4[nH]c(cc5nc(cc1[nH]2)C(C)=C5CC)c(C)c4C(=O)NCCNC(=O)[C@@H](N)CCCCN)[C@@H](CCC(=O)OC)[C@@H]3C`, in the data set on HEp-2 [1], the “Ratio IC50” value was determined as 200.3. Besides, the Drug uptake entry in data set [2] is “Active”; with HEp-2 [3], “Active”; in [5], “Not Active”; in data set [6] it was “Active”; in data set [7], “Active”. Besides, the IC50 came out at 1.34 µM in the data set on HEp-2 [4] and 268 µM in the data set with HEp-2 [8].
Take `C=Cc1c(C)c2cc3nc(c(CC(=O)OC)c4[nH]c(cc5nc(cc1[nH]2)C(C)=C5CC)c(C)c4C(=O)NCCC(=O)N[C@@H](CC(=O)O)C(=O)O)[C@@H](CCC(=O)OC)[C@@H]3C`: the “Ratio IC50” value in the data set on HEp-2 [1] is recorded as 468.2. In addition, the Drug uptake result in [2] is listed as “Active”; with HEp-2 [3] it was “Active”; in [5], “Not Active”; in data set [6] it was “Active”; in data set [7], “Active”. The IC50 in the data set with HEp-2 [4] was 0.82 µM; in the data set with HEp-2 [8], 384 µM.
With `C=Cc1c(C)c2cc3nc(c(CC(=O)N[C@@H](CC(=O)O)C(=O)O)c4[nH]c(cc5nc(cc1[nH]2)C(C)=C5CC)c(C)c4C(=O)OC)[C@@H](CCC(=O)OC)[C@@H]3C`, in the data set on HEp-2 [1], the “Ratio IC50” value came to 93.4. Moreover, the Drug uptake entry is reported as “Active” in [2]; “Active” in the data set with HEp-2 [3]; “Active” in data set [5]; “Not Active” in data set [6]; “Active” in data set [7]. Also, the values for the IC50 in the data set on HEp-2 [4] and in the data set on HEp-2 [8] were 4 µM and 373 µM, respectively.
For `C=Cc1c(C)c2cc3nc(c(CC(=O)N[C@@H](CCCCN)C(=O)OC)c4[nH]c(cc5nc(cc1[nH]2)C(C)=C5CC)c(C)c4C(=O)OC)[C@@H](CCC(=O)OC)[C@@H]3C`, the “Ratio IC50” value with HEp-2 [1] is above 13.9. For the same compound, the Drug uptake result was “Active” in [2], “Not Active” in [5], “Active” in [6] and “Active” in data set [7]. Moreover, the IC50 in the data set on HEp-2 [4] is 28.8 µM; with HEp-2 [8], above 400 µM. Moreover, the “fold change (FC)” value in the data set with HEp-2 [9] was 18.
In the case of `C=Cc1c(C)c2cc3nc(c(CC(=O)OC)c4[nH]c(cc5nc(cc1[nH]2)C(C)=C5CC)c(C)c4C(=O)N[C@@H](CC(=O)O)C(=O)O)[C@@H](CCC(=O)OC)[C@@H]3C`, the “Ratio IC50” value with HEp-2 [1] stood at 466.6. For the same compound, the Drug uptake result (in data set [2]; with HEp-2 [3]; in [5]; in data set [6]; in data set [7]) was “Active” throughout. In addition, the IC50 in the data set on HEp-2 [4] came out at 0.61 µM; with HEp-2 [8], 285 µM.
